Experimental data taken from ChEMBL document CHEMBL2150936, “Anticancer activity of small amphipathic β²,²-amino acid derivatives” (Eur J Med Chem, 2012).
Calls of active or inactive are those of the source. The rule behind the calls is not given here.

Assays:
KM12 = assay: Cytotoxicity against human KM12 cells after 4 hrs by MTT assay; type: functional, cell-based; details: KM12, 4 h
SW-620 = assay: Cytotoxicity against human SW620 cells after 4 hrs by MTT assay; type: functional, cell-based; details: SW-620, 4 h
SF-268 = assay: Cytotoxicity against human SF268 cells after 4 hrs by MTT assay; type: functional, cell-based; details: SF-268, 4 h
SF-295 = assay: Cytotoxicity against human SF295 cells after 4 hrs by MTT assay; type: functional, cell-based; details: SF-295, 4 h
SF-539 = assay: Cytotoxicity against human SF539 cells after 4 hrs by MTT assay; type: functional, cell-based; details: SF-539, 4 h
SNB-19 = assay: Cytotoxicity against human SNB19 cells after 4 hrs by MTT assay; type: functional, cell-based; details: SNB-19, 4 h
SNB-75 = assay: Cytotoxicity against human SNB75 cells after 4 hrs by MTT assay; type: functional, cell-based; details: SNB-75, 4 h
U-251 = assay: Cytotoxicity against human U251 cells after 4 hrs by MTT assay; type: functional, cell-based; details: U-251, 4 h
M14 = assay: Cytotoxicity against human M14 cells after 4 hrs by MTT assay; type: functional, cell-based; details: M14, 4 h
MDA-MB-435 = assay: Cytotoxicity against human MDA-MB-435 cells after 4 hrs by MTT assay; type: functional, cell-based; details: MDA-MB-435, 4 h
UACC-257 = assay: Cytotoxicity against human UACC257 cells after 4 hrs by MTT assay; type: functional, cell-based; details: UACC-257, 4 h
OVCAR-5 = assay: Cytotoxicity against human OVCAR5 cells after 4 hrs by MTT assay; type: functional, cell-based; details: OVCAR-5, 4 h
SK-OV-3 = assay: Cytotoxicity against human SKOV3 cells after 4 hrs by MTT assay; type: functional, cell-based; details: SK-OV-3, 4 h
CAKI-1 = assay: Cytotoxicity against human CAKI-1 cells after 4 hrs by MTT assay; type: functional, cell-based; details: CAKI-1, 4 h
RXF 393 = assay: Cytotoxicity against human RXF393 cells after 4 hrs by MTT assay; type: functional, cell-based; details: RXF 393, 4 h
SN12C = assay: Cytotoxicity against human SN12C cells after 4 hrs by MTT assay; type: functional, cell-based
Hs-578T = assay: Cytotoxicity against human Hs578T cells after 4 hrs by MTT assay; type: functional, cell-based
T47D = assay: Cytotoxicity against human T47D cells after 4 hrs by MTT assay; type: functional, cell-based
MDA-MB-468 = assay: Cytotoxicity against human MDA-MB-468 cells after 4 hrs by MTT assay; type: functional, cell-based; details: MDA-MB-468, 4 h
Ramos [1] = assay: Cytotoxicity against human Ramos cells after 4 hrs by MTT assay; type: functional, cell-based
Summary of the method: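 Ramos Burkitt's lymphoma cells, kept in suspension in RPMI 1640 with 10% FBS, were seeded at 4 × 10^5 cells/ml in serum-free RPMI 1640. Compounds in RPMI-1640 were added immediately, then 4 h at 37 °C, 5% CO2. MTT was added for a further 2 h, formazan dissolved in acidic isopropanol (0.04 N HCl), and A590 read. Survival was calculated against untreated medium control; 1% Triton X-100 served as positive control.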

MRC5 = assay: Cytotoxicity against human MRC5 cells after 4 hrs by MTT assay; type: cell-based; details: MRC5, 4 h
Summary of the method: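 MRC-5 embryonic lung fibroblast monolayers in MEM with 10% FBS were seeded at 1 × 10^5 cells/ml, grown overnight, then medium was replaced with compound solution. Exposure was 4 h at 37 °C, 5% CO2, then MTT for 2 h. Formazan was dissolved in acidic isopropanol (0.04 N HCl) and absorbance read at 590 nm. Background-corrected viability was taken relative to medium-only control, with Triton X-100 as positive control.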

Ramos [2] = assay: Induction of apoptosis in human Ramos cells assessed as disruption of mitochondrial potential after 1 hr by TMRE based flow cytometry; type: functional, cell-based
CCRF-CEM = assay: Cytotoxicity against human CCRF-CEM cells after 4 hrs by MTT assay; type: functional, cell-based
HL-60 = assay: Cytotoxicity against human HL60 cells after 4 hrs by MTT assay; type: functional, cell-based; details: HL-60, 4 h
[3] = Cytotoxicity against human […] cells after 4 hrs by MTT assay; type: functional, cell-based
SR = assay: Cytotoxicity against human SR cells after 4 hrs by MTT assay; type: functional, cell-based
A549 = assay: Cytotoxicity against human A549 cells after 4 hrs by MTT assay; type: functional, cell-based; details: A549, 4 h
HOP-92 = assay: Cytotoxicity against human HOP92 cells after 4 hrs by MTT assay; type: functional, cell-based; details: HOP-92, 4 h
NCI-H23 = assay: Cytotoxicity against human NCI-H23 cells after 4 hrs by MTT assay; type: functional, cell-based; details: NCI-H23, 4 h
COLO 205 = assay: Cytotoxicity against human COLO205 cells after 4 hrs by MTT assay; type: functional, cell-based; details: COLO 205, 4 h
HCC 2998 = assay: Cytotoxicity against human HCC2998 cells after 4 hrs by MTT assay; type: functional, cell-based; details: HCC 2998, 4 h
HCT-116 = assay: Cytotoxicity against human HCT116 cells after 4 hrs by MTT assay; type: functional, cell-based; details: HCT-116, 4 h
[4] = read-out: LC50 (the source's name)

For `NCCNC(=O)C(CN)(Cc1ccc2ccccc2c1)Cc1ccc2ccccc2c1`, the IC50 (KM12) was 0.74 µM, the TGI (KM12) was 1.7 µM and the CC50 (KM12; [4]) was 4.57 µM. For the same compound, the IC50 (SW-620) was 0.35 µM, the TGI (SW-620) was 0.83 µM and the CC50 (SW-620; [4]) was 3.39 µM. It also gave an IC50 (SF-268) of 2.82 µM, a TGI (SF-268) of 3.02 µM and a CC50 (SF-268; [4]) of 6.03 µM. For the same compound, the IC50 (SF-295) was 2.51 µM, the TGI (SF-295) was 2.69 µM and the CC50 (SF-295; [4]) was 5.75 µM. It also gave an IC50 (SF-539) of 2.69 µM, a TGI (SF-539) of 2.88 µM and a CC50 (SF-539; [4]) of 5.62 µM. The IC50 (SNB-19) was 2.95 µM, the TGI (SNB-19) was 3.02 µM and the CC50 (SNB-19; [4]) was 5.62 µM. The IC50 (SNB-75) was 2.75 µM, the TGI (SNB-75) was 2.69 µM and the CC50 (SNB-75; [4]) was 5.25 µM. It also gave an IC50 (U-251) of 1.48 µM, a TGI (U-251) of 2.14 µM and a CC50 (U-251; [4]) of 4.68 µM. The IC50 (M14) was 3.16 µM, the TGI (M14) was 3.24 µM and the CC50 (M14; [4]) was 6.03 µM. It also gave an IC50 (MDA-MB-435) of 1.02 µM, a TGI (MDA-MB-435) of 2 µM and a CC50 (MDA-MB-435; [4]) of 5.62 µM. The IC50 (UACC-257) was 3.39 µM, the TGI (UACC-257) was 3.39 µM and the CC50 (UACC-257; [4]) was 5.89 µM. It also gave an IC50 (OVCAR-5) of 2.95 µM, a TGI (OVCAR-5) of 3.02 µM and a CC50 (OVCAR-5; [4]) of 5.75 µM. It also gave an IC50 (SK-OV-3) of 3.02 µM, a TGI (SK-OV-3) of 3.02 µM and a CC50 (SK-OV-3; [4]) of 5.5 µM. It also gave an IC50 (CAKI-1) of 2.75 µM, a TGI (CAKI-1) of 3.02 µM and a CC50 (CAKI-1; [4]) of 6.17 µM. For the same compound, the IC50 (RXF 393) was 2.69 µM, the TGI (RXF 393) was 2.69 µM and the CC50 (RXF 393; [4]) was 5.5 µM. It also gave an IC50 (SN12C) of 3.24 µM, a TGI (SN12C) of 3.31 µM and a CC50 (SN12C; [4]) of 6.17 µM. The IC50 (Hs-578T) was 3.63 µM, the TGI (Hs-578T) was 3.47 µM and the CC50 (Hs-578T; [4]) was 7.94 µM. The IC50 (T47D) was 3.8 µM, the TGI (T47D) was 3.39 µM and the CC50 (T47D; [4]) was 7.59 µM. The IC50 (MDA-MB-468) was 2.75 µM, the TGI (MDA-MB-468) was 2.95 µM and the CC50 (MDA-MB-468; [4]) was 6.17 µM. For the same compound, the IC50 (Ramos [1]) was 4.1 µM, the EC50 (MRC5) was 22 µM and the Activity (Ramos [2]) was “Active”. For the same compound, the IC50 (CCRF-CEM) was 2.24 µM, the TGI (CCRF-CEM) was 3.39 µM and the CC50 (CCRF-CEM; [4]) was 9.12 µM. The IC50 (HL-60) was 0.48 µM, the TGI (HL-60) was 1.38 µM and the IC50 [3] was 3.63 µM. The TGI [3] was 4.57 µM, the IC50 (SR) was 0.35 µM and the TGI (SR) was 0.62 µM. It also gave an IC50 (A549) of 2.51 µM, a TGI (A549) of 2.88 µM and a CC50 (A549; [4]) of 5.75 µM. It also gave an IC50 (HOP-92) of 3.72 µM, a TGI (HOP-92) of 3.47 µM and a CC50 (HOP-92; [4]) of 7.24 µM. For the same compound, the IC50 (NCI-H23) was 3.09 µM, the TGI (NCI-H23) was 3.24 µM and the CC50 (NCI-H23; [4]) was 6.31 µM. It also gave an IC50 (COLO 205) of 0.34 µM, a TGI (COLO 205) of 0.35 µM and a CC50 (COLO 205; [4]) of 0.69 µM. The IC50 (HCC 2998) was 0.59 µM, the TGI (HCC 2998) was 1.26 µM and the CC50 (HCC 2998; [4]) was 3.98 µM. It also gave an IC50 (HCT-116) of 0.65 µM, a TGI (HCT-116) of 1.74 µM and a CC50 (HCT-116; [4]) of 4.37 µM.
